Assay results reported in ChEMBL document CHEMBL1177765, “Synthesis and biological evaluation of new cytotoxic azanaphthoquinone pyrrolo-annelated derivatives” (Bioorg Med Chem Lett, 2010).
Values after ≈ are worked out from the molar mass of the structure shown. Active and inactive are the calls of the source. No cut-off for these calls is given here.

Legend:
[1] = Cytotoxicity against human KB/HeLa cells after 48 hrs by XTT assay; format: functional, cell-based
Procedure, shortened: (§1)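 XTT assay of cell proliferation after 48 h exposure. EC50 is the concentration giving 50% inhibition, fitted by nonlinear regression to data from at least two independent assays.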

SF-268 [2] = experiment: Cytotoxicity against human SF268 cells after 48 hrs by XTT assay; format: functional, cell-based; conditions: SF-268, 48 h; procedure, shortened: as §1
NCI-H460 [3] = experiment: Cytotoxicity against human NCI-H460 cells after 48 hrs by XTT assay; format: functional, cell-based; conditions: NCI-H460, 48 h; procedure, shortened: as §1
SK-OV-3 [4] = experiment: Cytotoxicity against human SKOV3 cells after 48 hrs by XTT assay; format: functional, cell-based; conditions: SK-OV-3, 48 h; procedure, shortened: as §1
[5] = Cytotoxicity against human RKOp27IND cells after 48 hrs by XTT assay; format: functional, cell-based
Nucleic Acid = experiment: Binding affinity to DNA at 125 uM; format: nucleic-acid assay
Procedure, shortened: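 UV-absorbance DNA intercalation assay. Stocks up to 5 mM were made in 5% (v:v) DMSO or methanol, then diluted stepwise in pH 7 buffer (5 mM NaH2PO4, 5 mM Na2HPO4, 70 mM NaCl) to give absorbance maximum about 1–2. Spectra were read from 350 to 600 nm with or without 2 mg/ml calf thymus DNA. Acridine orange was the reference.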

[6] = Cytotoxicity against human RKOp27 cells after 48 hrs by XTT assay; format: functional, cell-based; conditions: RKOp27, 48 h; procedure, shortened: as §1
[7] = Cell cycle arrest in human RKOp27 cells assessed as accumulation at G2/M phase; format: functional, cell-based
[8] = Cell cycle arrest in human RKOp27IND cells assessed as accumulation at G2/M phase; format: functional, cell-based
SF-268 [9] = experiment: Cytotoxicity against human SF268 cells at 3.16 ug/mL after 48 hrs by XTT assay; format: functional; conditions: SF-268, 48 h
NCI-H460 [10] = experiment: Cytotoxicity against human NCI-H460 cells at 3.16 ug/mL after 48 hrs by XTT assay; format: functional; conditions: NCI-H460, 48 h
[11] = Cytotoxicity against human KB/HeLa cells at 3.16 ug/mL after 48 hrs by XTT assay; format: functional
SK-OV-3 [12] = experiment: Cytotoxicity against human SKOV3 cells at 3.16 ug/mL after 48 hrs by XTT assay; format: functional; conditions: SK-OV-3, 48 h
[13] = Cytotoxicity against human RKOp27IND cells at 3.16 ug/mL after 48 hrs by XTT assay; format: functional
[14] = Cytotoxicity against human RKOp27 cells at 3.16 ug/mL after 48 hrs by XTT assay; format: functional; conditions: RKOp27, 48 h

Activity (Nucleic Acid)	SMILES	EC50 [1] [µg/mL]	EC50 (SF-268 [2]) [µg/mL]	EC50 (NCI-H460 [3]) [µg/mL]	EC50 (SK-OV-3 [4]) [µg/mL]	EC50 [5] [µg/mL]	EC50 [6] [µg/mL]	Activity [7]	Activity [8]	inhibition at 3.16 µg/mL (SF-268 [9]) [%]	inhibition at 3.16 µg/mL (NCI-H460 [10]) [%]	inhibition at 3.16 µg/mL [11] [%]	inhibition at 3.16 µg/mL (SK-OV-3 [12]) [%]	inhibition at 3.16 µg/mL [13] [%]	inhibition at 3.16 µg/mL [14] [%]
inactive	CN(C)CCn1ccc2c1C(=O)c1cncnc1C2=O	0.173 (≈ 0.64 µM)	0.107 (≈ 0.396 µM)	0.082 (≈ 0.303 µM)	0.239 (≈ 0.884 µM)	0.377 (≈ 1.39 µM)	0.173 (≈ 0.64 µM)	inactive	inactive						
	CN(C)CCCn1ccc2c1C(=O)c1ncccc1C2=O									< 50	< 50	< 50	< 50	< 50	< 50
	CN(C)CCn1ccc2c1C(=O)c1cccnc1C2=O									< 50	< 50	< 50	< 50	< 50	< 50
	CN(C)CCn1ccc2c1C(=O)c1ncccc1C2=O									< 50	< 50	< 50	< 50	< 50	< 50
	CN(C)CCn1ccc2c1C(=O)c1nccnc1C2=O	1.37 (≈ 5.06 µM)	2.7 (≈ 9.99 µM)	1.12 (≈ 4.15 µM)	3 (≈ 11.1 µM)	2.97 (≈ 11 µM)	1.19 (≈ 4.42 µM)								
	CN(C)CCCn1ccc2c1C(=O)c1cncnc1C2=O	0.28 (≈ 0.985 µM)	0.198 (≈ 0.696 µM)	0.177 (≈ 0.623 µM)	0.452 (≈ 1.59 µM)	0.44 (≈ 1.55 µM)	0.246 (≈ 0.865 µM)								
	CN(C)CCCn1ccc2c1C(=O)c1nccnc1C2=O									< 50	< 50	< 50	< 50	< 50	< 50
	CN(C)CCCn1ccc2c1C(=O)c1cccnc1C2=O									< 50	< 50	< 50	< 50	< 50	< 50
	CN(C)CCCn1ccc2c1C(=O)c1ccncc1C2=O	3 (≈ 10.6 µM)	3 (≈ 10.6 µM)	3 (≈ 10.6 µM)	3 (≈ 10.6 µM)	3 (≈ 10.6 µM)	3 (≈ 10.6 µM)								
	CN(C)CCn1ccc2c1C(=O)c1ccncc1C2=O	3 (≈ 11.1 µM)	3 (≈ 11.1 µM)	3 (≈ 11.1 µM)	3 (≈ 11.1 µM)	3 (≈ 11.1 µM)	3 (≈ 11.1 µM)								
